Screens as filed in PubChem BioAssay.
Compounds with a hit are over-represented: about 2.6% of the library has one in this group of screens.
Rin1-Abl PPI inh = human Rin1-Abl interaction inhibition; P00519+Q13671; TR-FRET Rin1/Abl binding, biochemical; inhibition, % at 7.35 µM; 0.4% of 360,000 active; in the data active means inhibition above about 5%, passing the limit was not always enough
Target sequence (P00519 whole entry, looked up): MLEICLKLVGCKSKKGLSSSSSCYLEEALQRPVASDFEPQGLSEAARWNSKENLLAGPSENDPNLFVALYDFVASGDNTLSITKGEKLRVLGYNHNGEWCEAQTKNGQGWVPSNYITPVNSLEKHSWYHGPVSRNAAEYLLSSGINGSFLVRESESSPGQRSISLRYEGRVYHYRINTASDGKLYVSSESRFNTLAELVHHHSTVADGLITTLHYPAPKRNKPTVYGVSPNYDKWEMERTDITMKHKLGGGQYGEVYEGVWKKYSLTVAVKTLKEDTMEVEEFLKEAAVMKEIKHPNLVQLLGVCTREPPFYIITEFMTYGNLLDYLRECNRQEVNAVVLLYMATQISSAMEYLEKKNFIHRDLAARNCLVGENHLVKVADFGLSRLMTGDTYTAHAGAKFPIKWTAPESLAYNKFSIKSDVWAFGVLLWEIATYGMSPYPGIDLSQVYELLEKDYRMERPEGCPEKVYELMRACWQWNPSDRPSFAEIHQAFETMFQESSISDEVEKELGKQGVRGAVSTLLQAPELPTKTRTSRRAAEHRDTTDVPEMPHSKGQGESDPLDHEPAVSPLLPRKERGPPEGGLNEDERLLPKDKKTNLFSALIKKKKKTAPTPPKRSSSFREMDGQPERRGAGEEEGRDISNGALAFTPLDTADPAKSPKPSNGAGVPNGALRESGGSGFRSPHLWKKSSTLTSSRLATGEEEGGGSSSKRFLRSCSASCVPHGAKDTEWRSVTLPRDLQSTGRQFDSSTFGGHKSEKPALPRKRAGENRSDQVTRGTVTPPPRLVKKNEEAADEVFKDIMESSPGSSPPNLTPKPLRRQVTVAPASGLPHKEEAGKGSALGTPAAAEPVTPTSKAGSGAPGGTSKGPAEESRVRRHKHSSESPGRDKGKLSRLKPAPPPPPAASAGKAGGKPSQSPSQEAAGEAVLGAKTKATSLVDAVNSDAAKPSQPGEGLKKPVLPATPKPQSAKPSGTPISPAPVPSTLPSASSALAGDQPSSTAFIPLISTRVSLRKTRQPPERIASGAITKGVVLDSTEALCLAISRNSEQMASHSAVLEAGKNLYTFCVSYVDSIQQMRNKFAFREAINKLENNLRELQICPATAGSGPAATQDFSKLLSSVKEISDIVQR
Target sequence (Q13671 whole entry, looked up): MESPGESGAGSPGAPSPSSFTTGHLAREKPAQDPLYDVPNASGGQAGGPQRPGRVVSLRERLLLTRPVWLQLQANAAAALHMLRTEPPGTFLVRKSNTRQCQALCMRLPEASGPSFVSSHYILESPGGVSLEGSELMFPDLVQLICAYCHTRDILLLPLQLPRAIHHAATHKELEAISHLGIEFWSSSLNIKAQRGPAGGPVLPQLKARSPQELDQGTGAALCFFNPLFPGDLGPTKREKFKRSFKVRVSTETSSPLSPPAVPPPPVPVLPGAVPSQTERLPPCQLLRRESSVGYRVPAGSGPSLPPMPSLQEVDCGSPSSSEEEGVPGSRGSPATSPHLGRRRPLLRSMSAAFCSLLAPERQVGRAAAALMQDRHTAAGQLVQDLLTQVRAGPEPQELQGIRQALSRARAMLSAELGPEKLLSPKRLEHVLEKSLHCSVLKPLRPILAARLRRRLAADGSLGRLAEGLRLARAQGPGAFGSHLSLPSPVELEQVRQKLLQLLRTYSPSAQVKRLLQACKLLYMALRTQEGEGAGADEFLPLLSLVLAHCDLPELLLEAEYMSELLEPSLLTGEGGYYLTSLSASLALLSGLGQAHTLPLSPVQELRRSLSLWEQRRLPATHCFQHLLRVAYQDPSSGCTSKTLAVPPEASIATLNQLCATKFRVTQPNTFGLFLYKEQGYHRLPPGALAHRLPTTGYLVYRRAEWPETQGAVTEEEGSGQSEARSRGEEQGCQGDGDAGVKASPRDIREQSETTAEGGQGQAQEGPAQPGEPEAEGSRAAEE
Myeloid diff MLP = compounds promoting myeloid differentiation; calls only at 10 µM; ER-HoxA9 myeloid progenitors, lysozyme-GFP differentiation, flow cytometry; 1% of 360,000 active;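 active means normalized GFP-positive differentiation at or above the plate's own cutoff, the solvent-only control mean plus 3 SD; inconclusive means no clear call, values can overlap the other calls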;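 further: cells exposed to compound for four days before flow analysis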
GRK2 aptamer HTS = human GRK2 inhibition via aptamer displacement | bead flow cytometry, FAM-aptamer displacement from GRK2 | inhibition of aptamer binding, % at 10 µM | 0.59% of 330,000 active;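 active means inhibition of aptamer binding above 40%, roughly 3 SD of noise, on plates passing a quality check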;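 further: median bead fluorescence of bound FAM aptamer so fluorescent compounds give negative values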
Rce1 inhib = blocks yeast Ras-converting enzyme; Q03530; yeast membranes, quenched prenylated peptide cleavage fluorescence; calls only; 0.27% of 290,000 active; AID 2563;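 active means fall in fluorescence gain of 50% or more versus controls, with final raw signal at or below 3038400; inconclusive means same 50% fall but final raw signal above 3038400; inactive means fall in fluorescence gain under 50%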;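 further: plate controls were neutral control wells for no effect and wells lacking membranes for full effect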
T cell modulator = T cell immune modulators affecting CD8 T cell-vesicle binding; 0.068% of 330,000 active; 2C CD8+ T cell-vesicle binding, flow cytometry; active compounds read low; response (vesicle binding), % at 7 µM;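 active means response, share of CD8 T cells binding vesicles, and their 90th percentile fluorescence all below set limits, cut at about 80% in these data, passing the limit was not always enough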;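 further: values below 100% mean blocked vesicle binding to the CD8+ T cells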
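incubation = binding step 1.5 h, 37 °C, antibody labelling 20 min, ice | test system = 2C mouse CD8+ T cells | read-out basis = percent CD8+ FL2 mean versus row control | controls = Peptide-free naked vesicles (low) and QL9 vesicles with 0.7% DMSO vehicle (high) | detection = flow cytometry of vesicle-bound cells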
SKN-1 block = inhibitors of C. elegans SKN-1. AID 624304. C. elegans VP596 Pgst-4::GFP/RFP ratio, acrylamide-induced, 24 h. 0.49% of 360,000 active. inhibition, % at 21.8 µM;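 active means interference check ratio from 0.5 to 1.5 plus GFP to RFP signal ratio inhibition reaching or exceeding a fixed threshold, cut at about 30% in these data, passing the limit was not always enough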
Rin1 Abl conf = Rin1-Abl interaction inhibition confirmation; inhibition, % at 7.35 µM; 49% of 1,300 active; shares compounds with Rin1-Abl PPI inh; TR-FRET Rin1-Abl binding, purified proteins
GFP quench = counter-screen for Rin1-Abl inhibitors: GFP fluorescence quenchers. AID 602125. inhibitors/quenchers counterscreen. inhibition, % at 6.75 µM. shares compounds with Rin1-Abl PPI inh. 8.5% of 1,300 active;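 further: ABL1-eGFP fusion protein alone without its partner RIN1-SBP; 0% = protein with vehicle and 100% = wells lacking protein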
GFP quench DR = counter-screen for Rin1-Abl inhibitors: GFP quenchers, dose response | IC50, µM | 230 tested, under 10 active | GFP fluorescence interference/quenching counterscreen | shares compounds with Rin1-Abl PPI inh; call rule not given here;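 further: ABL1-eGFP fusion protein alone without its RIN1 binding partner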
* marks the source's active call; other numbers are inactive results; i = inactive; ? = inconclusive; · = not tested or not shown; + = active, no number. Unless noted, no stated cut-off is given here; in the data, active means inhibition above about 6.5%; inactive means the rest.

SMILES	Rin1-Abl PPI inh	Myeloid diff MLP	GRK2 aptamer HTS	Rce1 inhib	T cell modulator	SKN-1 block	Rin1 Abl conf	GFP quench	others
Cc1ccc(OCCNC(=O)c2ccc3ccccc3n2)cc1	-1	i	1	i	244	-3	·	·
CCN1CCN(C(=O)C(NS(=O)(=O)c2ccc3nc(C)sc3c2)C(C)C)CC1 (centres undefined)	8.1*	?	0	i	189	18	1	0
COCc1cc(C)c(C#N)c(=S)[nH]1	-2	i	0	i	271	21	·	·
O=C(Cn1[nH]c(=O)c2ccccc2c1=O)Nc1ccc(-c2nnc3n2CCCCC3)cc1	12*	i	1	i	446	3	10*	0
Cc1cccc2c3c([nH]c12)CCNC3	-1	i	0	i	264	7	·	·
NS(=O)(=O)c1ccc(N/N=C/c2ccc(O)cc2O)c([N+](=O)[O-])c1	-12	i	2	i	91	-9	·	·
COc1cccc(C(c2c(C)[nH]n(-c3ccccc3)c2=O)c2c(C)[nH]n(-c3ccccc3)c2=O)c1OC	6.4*	i	3	i	196	3	0	-2
CC[C@]12c3[nH]c4ccc(OC)cc4c3CCN1C(=O)C(CC(=O)NCC13CC4CC(CC(C4)C1)C3)C[C@@H]2C(=O)N1CCN(C(=O)c2ccco2)CC1 (some centres undefined)	54*	i	43*	·	·	4	59*	2	GFP quench DR=>68
CC1(C)CCN2CCC(C)(C)c3c(O)ccc1c32	7.6*	+	0	i	180	19	2	1
COc1ccc(-n2c(SCC(=O)Nc3ccccc3)nc(O)cc2=O)cc1	-4	i	0	i	520	2	·	·
CN1CCN(CC(=O)Nc2sc3c(c2C(=O)Nc2ccccc2)CCCC3)CC1	2	i	1	i	317	9	·	·
O=C1CNC(=O)N1CC(O)Cn1c2ccccc2c2ccccc21 (centres undefined)	24*	i	5	i	204	0	28*	-1	GFP quench DR=>67
O=C(O)c1cccc(Cn2c(Cl)c(/C=N/NC(=O)c3ccco3)sc2=O)c1	1	i	2	i	96	7	·	·
Cc1cc(-c2nnnn2-c2cc(Cl)cc(Cl)c2)no1	1	i	4	i	284	0	·	·
O=C(NCCN1CCOCC1)c1cccc(S(=O)(=O)N2CCCCCC2)c1	2	i	0	i	125	-13	·	·
COc1cc(/C=C2/C(=O)N(c3cccc(Br)c3)N=C2C)cc(OC)c1O	2	i	4	i	22	10	·	·
CCC(CC)C(=O)Nc1cc(Cl)ccc1C	·	·	0	i	213	·	·	·
CCCCC(OC(=O)c1ccco1)C(=O)NCc1ccc(C)cc1 (centres undefined)	0	i	3	i	212	7	·	·
CCSCCOC(=O)C1=C(C)NC2=C(C(=O)CCC2)C1c1coc2ccccc2c1=O (centres undefined)	20*	i	0	i	651	18	30*	0	GFP quench DR=>68
CC(=O)c1ccc(OCC(O)CN2CCN(c3ccccn3)CC2)cc1 (centres undefined)	9.3*	i	1	i	315	21	-1	0
O=C(CCNS(=O)(=O)c1ccccc1)OCc1nc2ccsc2c(=O)[nH]1	3	i	0	i	235	4	·	·
Cc1nc(SCC(=O)N2CC(C)OC(C)C2)nc(C)c1C (centres undefined)	8.3*	i	2	i	513	-10	9.5*	0
COc1ccc(CNC(=O)C(=O)c2cn(CC(=O)N3CCOCC3)c3ccccc23)cc1	0	i	0	i	140	5	·	·
N#Cc1cccc(S(=O)(=O)Nc2c(NC3CCCCC3)c3ccccc3oc2=O)c1	1	i	2	i	371	15	·	·
C[C@@H]1CN([C@H](C)CO)C(=O)CCCn2nncc2CO[C@@H]1CN(C)S(=O)(=O)c1ccccc1C#N	1	i	·	·	·	-12	·	·
SMILES	Rin1-Abl PPI inh	Myeloid diff MLP	GRK2 aptamer HTS	Rce1 inhib	T cell modulator	SKN-1 block	Rin1 Abl conf	GFP quench	others
O=C(NCc1ccco1)c1cccc2c1C(=O)c1ccc(N3CCC(Cc4ccccc4)CC3)cc1S2(=O)=O	0	i	0	·	308	-3	·	·
C=CCC(=O)N1CCCC(C(=O)c2ccc(Cl)cc2)C1 (centres undefined)	6.9*	i	1	i	201	4	0	0
CC(C)N=c1scc(-c2cccs2)n1/N=C/c1ccc(O)c(O)c1O	14*	i	2	·	577	5	12*	2
CC1(C(=O)Nc2ccc3c(c2)OCO3)Cc2c(-c3cccc(C(N)=O)c3)ccnc2O1 (centres undefined)	8.8*	?	·	·	·	-3	7.8*	-2
CCOc1nc(Nc2ccc(OC)cc2)nc(OCC)n1	9.2*	i	2	i	596	1	3	-1
OC(CNCC1CCCO1)Cn1c2ccc(Cl)cc2c2cc(Cl)ccc21 (centres undefined)	-1	i	0	i	761	-5	·	·
O=C(O)CC(CCc1ccccc1)OC1OC(CO)C(O)C(O)C1O (centres undefined)	30*	i	2	·	i	-1	26*	3	GFP quench DR=>68
COc1cc(C=c2c3ccccc3n3c2cc(-c2ccccc2)[n+]3C)cc(OC)c1OC	14*	i	·	·	·	70	-4	3
NC(=O)c1cc(-c2ccccc2)nc(Oc2ccccc2)n1	10*	i	0	i	495	13	2	1
CCCSc1nnc(CSc2nc(C)cc(C)n2)n1C	20*	i	0	i	319	-3	15*	3
C/C(=N/NC(=O)c1cc(O)c(O)c(O)c1)c1ccc([N+](=O)[O-])cc1	41*	i	·	i	·	6	46*	21*
O=C(CCN1C(=O)/C(=C\c2ccco2)SC1=S)Nc1ccc(C(=O)O)c(O)c1	10*	?	13	i	262	-10	0	7.3*
Cc1ccc(C)c(NC(=O)C2C3C=CC(O3)C2C(=O)O)c1 (centres undefined)	7.6*	i	0	i	219	-4	0	0
O=C(O)c1ccc(-c2ncc[nH]2)cc1	9.3*	i	1	i	267	-6	1	0
CCOC(=O)CCCCCC(=O)Nc1ccc2c(c1)C(=O)N([C@@H](C)CO)C[C@@H](C)[C@H](CN(C)C(=O)Nc1ccccc1)OCCCC[C@H](C)O2	16*	i	·	·	·	11	18*	1	GFP quench DR=>68
Cc1nn(CC(=O)Nc2ccc3c(c2)nc2n3CCOC2)c(=O)c2ccccc12	10*	i	0	i	443	10	-1	1
Cc1ccc(CONC(=O)c2ccc([N+](=O)[O-])cc2)cc1	1	i	0	·	i	-13	·	·
CC(=O)O[C@@H]1[C@H](Oc2c(O)c(C)c3c4c2[C@H](C)CC[C@H]4[C@H](C)C[C@@H]3C=C(C)C)O[C@@H](C)[C@@H](O)[C@H]1O	-2	i	·	·	·	5	·	·
